Calls of active or inactive are those of the source. No cut-off for these calls is given here.
Key:
Spodoptera litura [1] = test: Insecticidal activity against fourth instar larval stage of Spodoptera litura in glandless fresh cabbage leaves assessed as growth inhibition measured 3 days after feeding diet containing compound; assay type: functional, organism-based
Outline: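 Larvae starved 4 h, weighed, then placed on treated material for 4 h. They were then moved to fresh untreated leaves or artificial diet. This was repeated every 24 h, with each larva's weight recorded. Seven replicates per treatment; whole experiment run three times.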

Spodoptera litura [2] = test: Drug metabolism in fourth instar larval stage of Spodoptera litura assessed in excrements after feeding diet containing compound by HPLC analysis; assay type: ADME, organism-based; details: in vivo, po
Outline: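 Excrement from treated and control larvae was collected separately, extracted with methanol under ultrasonication (3 × 20 min), centrifuged, and the supernatant run on RP-18 HPLC (250 × 4.6 mm, 5 μm) at 30 °C and 1.0 mL/min. Elution used a water/methanol gradient set per analyte over 0–30 min, then 95% methanol. DAD read at 210/238/254/280 nm; TLC (CHCl3/MeOH 4:1) for a non-UV-absorbing analyte.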

Spodoptera litura [3] = test: Antifeedant activity against fourth instar larval stage of Spodoptera litura on fresh cabbage leaves; assay type: functional, organism-based

Drug metabolism (Spodoptera litura [2]) | SMILES | growth inhibition (GI) (Spodoptera litura [1]) | Activity (Spodoptera litura [3])
Not Active | O=c1c(-c2ccc(O)cc2)coc2cc(O)ccc12 [DAIDZEIN] | Active | inactive
Active | O=c1c(-c2ccc(O)cc2)coc2cc(O)cc(O)c12 [GENISTEIN] | inactive | inactive
Active | O=c1c(-c2ccc(O)cc2)coc2cc(O[C@@H]3O[C@H](CO)[C@@H](O)[C@H](O)[C@H]3O)cc(O)c12 [GENISTIN] | inactive | inactive
Active | CO[C@H]1[C@H](O)[C@@H](O)[C@@H](O)[C@H](O)[C@@H]1O [METHYLINOSITOL] | inactive | inactive
